The list is not random: actives were taken first. Their share in the collection is about 2.1%.
APJ antag = APJ receptor antagonism. actives 0.32% (n = 330,000). P35414. inhibition, % at 20 µM. AID 2521. CHO-K1 APJ beta-arrestin complementation, luminescence;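 active = inhibition above about 40% at 20 µM, limit read from the data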;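 also: cells challenged with 10 nM apelin-13 agonist together with compound; plate controls were apelin-13 plus DMSO wells for no effect and DMSO wells lacking apelin-13 for full effect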
Target sequence (P35414 whole entry, looked up): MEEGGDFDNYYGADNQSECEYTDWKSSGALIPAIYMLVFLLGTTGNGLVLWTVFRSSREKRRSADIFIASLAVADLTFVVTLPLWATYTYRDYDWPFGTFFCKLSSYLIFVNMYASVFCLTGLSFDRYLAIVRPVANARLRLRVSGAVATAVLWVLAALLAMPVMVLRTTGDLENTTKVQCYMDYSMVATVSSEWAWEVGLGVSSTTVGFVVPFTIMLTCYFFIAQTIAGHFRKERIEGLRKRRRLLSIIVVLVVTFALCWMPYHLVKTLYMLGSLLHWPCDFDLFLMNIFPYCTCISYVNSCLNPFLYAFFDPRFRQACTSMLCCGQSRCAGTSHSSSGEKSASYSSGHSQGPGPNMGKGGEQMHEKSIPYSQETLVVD
EBI2 antag = EBI2 (human) antagonism; EBI2 beta-arrestin recruitment, luminescence, 7a,25-OHC stimulated; AID 651636; inhibition, % at 5 µM; actives 0.81% (n = 360,000); P32249; in the data active = inhibition above about 38%;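 also: enzyme fragment complementation signal reports receptor beta-arrestin coupling in cells; 0% = agonist plus DMSO wells and 100% = wells without agonist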
CCR6 antag = antagonists of human CCR6 receptor. CHO-K1 CCR6 PathHunter beta-arrestin, luminescence, CCL20-stimulated. inhibition, % at 20 µM. actives 0.49% (n = 340,000). AID 493098;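 active = compounds whose inhibition of the agonist-driven luminescence signal at 20 µM reaches about 50%, limit read from the data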;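 also: cells stimulated with CCL20 at 14 nM final; plate controls were DMSO with CCL20 for no effect and DMSO without agonist for full effect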
m5-HT2A agonist = agonists of mouse serotonin 5-HT2A receptor (HTR2A). actives 0.66% (n = 360,000). CHO-K1 mHTR2A beta-arrestin complementation, luminescence; percent of 30 µM serotonin response. activation, % at 7.6 µM. P35363;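 active = activation above a run cutoff, the mean activation of all tested compounds plus 3 SD, cut at about 14% in these data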;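 also: 0% = plate median of compound wells and 100% = 30 µM serotonin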
APJ agonist = activates the human apelin receptor APJ; P35414; CHO-K1 APJ PathHunter beta-arrestin, luminescence; 0% DMSO wells, 100% apelin; activation, % at 20 µM; actives 0.11% (n = 330,000);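 active = activation more than six SD over the plate average, tested at 20 µM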;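 also: 0% = DMSO alone and 100% = apelin-13 at 10 nM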
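Incubation: overnight seeding, 90 min compound at 25 °C, 1 h detection; test system: PathHunter CHO-K1 APJ (AGTRL-1) beta-arrestin reporter cells; amount: 1000 cells/well; doses: one dose, 20 µM compound, 1% DMSO; measured by: beta-gal luminescence; measure: agonist-driven arrestin binding to APJ; benchmarks: negative DMSO alone, positive Apelin-13 at 10 nM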
CXCR6 block = CXCR6 (human) receptor inhibition; actives 0.36% (n = 360,000); inhibition, % at 20 µM; O00574; CHO-K1 PathHunter CXCR6 beta-arrestin, luminescence; AID 602244; in the data active = inhibition above about 34%, passing the limit was not always enough;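 also: antagonist mode with CXCL16 agonist at 10 nM final; 0% = 10 nM CXCL16 with DMSO and 100% = unstimulated wells without agonist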
MOR ag counter = counter-screen for mouse HTR2A agonists: human mu opioid receptor agonists; shares compounds with m5-HT2A agonist; U2OS OPRM1 beta-arrestin PathHunter, luminescence; DMSO 0%, DAMGO 9.3 µM 100%; activation, % at 9.3 µM; actives 5.3% (n = 2,300); AID 624380;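 active = mean activation above the mean of DMSO-only wells plus 3 SD, cut at about 0.5% in these data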
HTR2A ag conf = confirmation of mouse HTR2A serotonin receptor agonists | CHO-K1 PathHunter beta-arrestin recruitment, luminescence; DMSO 0%, 30 µM serotonin 100% | activation, % at 7.6 µM | shares compounds with m5-HT2A agonist | actives 19% (n = 2,300);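 active = mean activation across triplicates above the hit threshold derived in the original primary screen, cut at about 15% in these data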
* hit, by the source's call.

`CCCCc1c(C)nn(-c2nnc3c4ccccc4n(CC)c3n2)c1C` gave APJ antag -2, EBI2 antag 43, CCR6 antag 1, m5-HT2A agonist 15*, APJ agonist 10, CXCR6 block 2, MOR ag counter 0 and HTR2A ag conf 5.
For CCN(C[C@H]1N[C@@](C)(C(=O)OC)[C@H]2C(=O)N(C)C(=O)[C@@H]12)C(=O)Nc1ccc(Cl)cc1 the results were APJ antag 14, EBI2 antag -4, CCR6 antag 2, m5-HT2A agonist 37*, APJ agonist -1, CXCR6 block 2, MOR ag counter 0 and HTR2A ag conf -1.
For CC(=O)NC(Cc1ccccc1)C(=O)NC1CCN(C(=O)c2cnccn2)CC1 (configuration not stated) the results were APJ antag -13, EBI2 antag 0, CCR6 antag 2, m5-HT2A agonist 19*, APJ agonist -2, CXCR6 block 1, MOR ag counter 0 and HTR2A ag conf -2.
`Cc1ccccc1N(CC(=O)NC1CCCC1)C(=O)C1(C)CC(=O)N=C2C=CC=CN21` (configuration not stated) gave APJ antag 18, EBI2 antag 1, CCR6 antag 3, m5-HT2A agonist 2, APJ agonist -4 and CXCR6 block 4.
For O=C(O)/C=C/C(=O)N1CCN(c2cccc(Cl)c2)CC1 the results were APJ antag -9, EBI2 antag -4, CCR6 antag 12, m5-HT2A agonist 31*, APJ agonist -3, CXCR6 block 3, MOR ag counter -1 and HTR2A ag conf 4.
`CN(C1=NS(=O)(=O)N=C(N(C)c2ccccc2)O1)c1ccccc1` gave EBI2 antag 30, m5-HT2A agonist 5 and CXCR6 block 1.
`Cc1ccc(C(=O)OCC(=O)NCc2cccc(Cl)c2)cc1S(=O)(=O)N1CCCCC1` gave APJ antag 20, EBI2 antag 7, CCR6 antag -1, m5-HT2A agonist 17*, APJ agonist 1, CXCR6 block 3, MOR ag counter 0 and HTR2A ag conf -6.
`O=C(COc1cc(Cl)c(Cl)cc1Cl)Nc1cccc(O)c1` gave APJ antag 11, EBI2 antag -6, CCR6 antag -3, m5-HT2A agonist 22*, APJ agonist -4, CXCR6 block -7, MOR ag counter 0 and HTR2A ag conf -1.
Screening O=C(NCc1ccccc1F)Nc1nnc([C@H]2C[C@H](O)[C@@H](CO)O2)s1 returned EBI2 antag -8, m5-HT2A agonist 1 and CXCR6 block 7.
`CN(Cc1ccccc1C#N)S(=O)(=O)c1cccs1` gave APJ antag 5, EBI2 antag 3, CCR6 antag 12, m5-HT2A agonist -1, APJ agonist -2 and CXCR6 block -2.
Screening CSc1nc2cc(Oc3cccc(Cl)c3Cl)c(Cl)cc2[nH]1 returned APJ antag -23, EBI2 antag 1, CCR6 antag 5, m5-HT2A agonist 1, APJ agonist 14 and CXCR6 block 1.
CCCc1cc(NCCCN2CCOCC2)n2c(nc3ccccc32)c1C#N was read as APJ antag -5, EBI2 antag -29, CCR6 antag -4, m5-HT2A agonist 32*, APJ agonist -1, CXCR6 block 12, MOR ag counter 0 and HTR2A ag conf 0.
`O=C1C=C(c2ccc(O)cc2)C[C@@H](c2ccc3c(c2)OCO3)C1` gave APJ antag 0, EBI2 antag 16, CCR6 antag 18, m5-HT2A agonist 4, APJ agonist -3 and CXCR6 block 6.
For C[C@]12c3[nH]c4ccc(Cl)cc4c3CCN1C(=O)[C@@H](CC(=O)NCCN1CCOCC1)C[C@@H]2C(=O)N1CCOCC1 the results were EBI2 antag 1, CCR6 antag 19, m5-HT2A agonist 3 and CXCR6 block -6.
Screening CC(C)NC(=O)C1(C)CCN1C(=O)c1ccc(F)c(Cl)c1 (configuration not stated) returned EBI2 antag 1, m5-HT2A agonist 15*, CXCR6 block -1, MOR ag counter -1 and HTR2A ag conf -4.
`N#Cc1c(NC(=O)c2ccccc2Cl)n(Cc2ccccc2)c2nc3ccccc3nc12` gave EBI2 antag 10, CCR6 antag 5, m5-HT2A agonist 8 and CXCR6 block -1.
CN(C)S(=O)(=O)c1ccc(Cl)c(NC(=O)CN2CCc3ccccc3C2)c1 was read as APJ antag -20, EBI2 antag 2, CCR6 antag 8, m5-HT2A agonist 23*, APJ agonist -1, CXCR6 block -3, MOR ag counter 0 and HTR2A ag conf 82*.
For CC1(C(=O)NS(=O)(=O)c2cccc(C#N)c2)CCN1C(=O)c1cccc2ccccc12 (configuration not stated) the results were EBI2 antag -4, m5-HT2A agonist 6 and CXCR6 block 4.
Screening COc1cccc(-c2nc(NC(C)C)c3ccccc3n2)c1O returned APJ antag -7, EBI2 antag -10, CCR6 antag -10, m5-HT2A agonist 46*, APJ agonist 1, CXCR6 block -8, MOR ag counter 0 and HTR2A ag conf 48*.
O=C(Nc1ccc(C(=O)O)cc1)/C(=C\c1ccccc1)NC(=O)c1ccccc1 was read as APJ antag 8, EBI2 antag 9, CCR6 antag 14, m5-HT2A agonist 18*, APJ agonist -1, CXCR6 block 10, MOR ag counter 0 and HTR2A ag conf -3.
Screening COc1ccccc1-c1ccc2c(c1)C(C)(Cc1ccc(Cl)c(Cl)c1)C(=O)N2 (configuration not stated) returned EBI2 antag 12, m5-HT2A agonist 23*, CXCR6 block 2, MOR ag counter -1 and HTR2A ag conf -4.

Source: PubChem
